From ChEMBL document CHEMBL5260794, “Synthesis and biological evaluation of a new class of benzothiazines as neuroprotective agents” (Eur J Med Chem, 2017)
Active and inactive are the calls of the source. The rule behind the calls is not given here.

Legend:
SH-SY5Y [1] = experiment: Neuroprotective activity against glutamate-induced toxicity in human SH-SY5Y cells assessed as cell viability at 0.01 uM pretreated for 1 hr followed by glutamate challenge measured after 24 hrs by MTT assay; type: functional; details: time 25 hrs, read-out: Activity
SH-SY5Y [2] = experiment: Neuroprotective activity against glutamate-induced toxicity in human SH-SY5Y cells assessed as reduction in cell shrinkage at 0.01 uM pretreated for 1 hr followed by glutamate challenge measured after 24 hrs by phase-contrast light microscopic analysis; type: functional, cell-based; details: time 25.0 hrs
Procedure, shortened: (§1)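 SH-SY5Y cells pretreated with compound 1 h, then glutamate 50 mM for 24 h. Morphology examined and photographed by phase-contrast microscopy. Scored on USP 28 grade scale 0-4, with grades based on cell rounding, loss of intracytoplasmic granules, lysis and empty areas between cells. Control wells received medium only.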

SH-SY5Y [3] = experiment: Neuroprotective activity against glutamate-induced toxicity in human SH-SY5Y cells assessed as reduction in ROS production measured after 24 hrs by DCFH-DA staining based assay; type: functional, cell-based; details: dose 0.1-10 µM
Procedure, shortened: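 Human SH-SY5Y neuroblastoma cells were preloaded with DCFH-DA (5 μM, 30 min) and washed in PBS. They were then pretreated for 1 h with compound (0.1-10 μM; DMSO stock diluted in PBS, final DMSO <0.01%) and challenged with glutamate (50 mM). Fluorescence (ex 485/em 535 nm) was read at 24 h and expressed as % inhibition of glutamate-induced ROS. Data are mean ± SEM of 4 experiments run in triplicate or quadruplicate.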

SH-SY5Y [4] = experiment: Neuroprotective activity against glutamate-induced toxicity in human SH-SY5Y cells assessed as reduction in cell rounding at 0.01 uM pretreated for 1 hr followed by glutamate challenge measured after 24 hrs by phase-contrast light microscopic analysis; type: functional, cell-based; details: time 25.0 hrs; procedure, shortened: as §1
SH-SY5Y [5] = experiment: Neuroprotective activity against glutamate-induced toxicity in human SH-SY5Y cells assessed as reduction in sub G0/G1 phase cells at 0.01 uM pretreated for 1 hr followed by glutamate challenge measured after 24 hrs by propidium staining based flow cytometry; type: functional, cell-based; details: time 25.0 hrs
Procedure, shortened: (§2)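 Cells seeded 2.5 x 10⁵ cells/mL, pretreated with compound 1 h, then glutamate 50 mM for 24 h. Cells fixed in 70% ethanol (30 min, 4 °C), kept at -20 °C for at least 24 h, stained with propidium iodide and run on flow cytometer (563-607 nm band-pass). At least 1x10⁴ cells acquired per sample; sub-G0/G1 peak taken as apoptotic. Mean ± SEM, 4 independent experiments.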

SH-SY5Y [6] = experiment: Neuroprotective activity against 6-OHDA-induced toxicity in human SH-SY5Y cells assessed as condensed and fragmented nuclei at 0.01 uM pretreated for 1 hr followed by 6-OHDA challenge measured after 2 hrs by DAPI staining based assay relative to control; type: functional; details: time 3 hrs
SH-SY5Y [7] = experiment: Neuroprotective activity against glutamate-induced toxicity in human SH-SY5Y cells assessed as increase in S phase cells at 0.01 uM pretreated for 1 hr followed by glutamate challenge measured after 24 hrs by propidium staining based flow cytometry; type: functional, cell-based; details: time 25.0 hrs; procedure, shortened: as §2
SH-SY5Y [8] = experiment: Neuroprotective activity against glutamate-induced toxicity in human SH-SY5Y cells assessed as reduction in grade 2 to 3 toxicity at 0.01 uM pretreated for 1 hr followed by glutamate challenge measured after 24 hrs by phase-contrast light microscopic analysis; type: functional, cell-based; details: time 25.0 hrs; procedure, shortened: as §1
SH-SY5Y [9] = experiment: Neuroprotective activity against glutamate-induced toxicity in human SH-SY5Y cells assessed as reduction in condensed and fragmented nuclei at 0.01 uM pretreated for 1 hr followed by glutamate challenge measured after 24 hrs by DAPI staining based assay (reference value: 16.9 +/- 1.5%); type: functional, cell-based; details: time 25.0 hrs
SH-SY5Y [10] = experiment: Neuroprotective activity against glutamate-induced toxicity in human SH-SY5Y cells assessed as reduction in G0/G1 phase cells at 0.01 uM pretreated for 1 hr followed by glutamate challenge measured after 24 hrs by propidium staining based flow cytometry; type: functional, cell-based; details: time 25.0 hrs; procedure, shortened: as §2
SH-SY5Y [11] = experiment: Neuroprotective activity against glutamate-induced toxicity in human SH-SY5Y cells assessed as reduction in ROS production at 0.01 uM by DCFH-DA staining based assay; type: functional, cell-based; details: time 24.0 hrs, TDE = time-dependent effect
Procedure, shortened: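 Before treatment, SH-SY5Y cells loaded with DCFH-DA (5 μM, 30 min) and washed in PBS. Then 1 h compound pretreatment followed by glutamate 50 mM. Fluorescence read at 1 h or 24 h (ex 485, em 535 nm). Result expressed as % inhibition of glutamate-induced intracellular ROS. Mean ± SEM, 4 independent experiments in triplicate or quadruplicate.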

SH-SY5Y [12] = experiment: Neuroprotective activity against 6-OHDA-induced toxicity in human SH-SY5Y cells assessed as increase in cell viability at 0.01 uM pretreated for 1 hr followed by 6-OHDA challenge measured after 2 hrs by MTT assay; type: functional, cell-based; details: time 3.0 hrs
Procedure, shortened: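 SH-SY5Y cells (RPMI 1640, 10% FBS, 37 °C, 5% CO2, used in exponential growth) seeded 8 x 10⁴ cells/mL, attached 24 h, pre-incubated with compound 1 h, then 6-OHDA 55 μM for 2 h (6-OHDA freshly dissolved in nitrogen-gassed 5 μM ascorbic acid). Controls received medium with 5 μM ascorbic acid. Viability by MTT. Mean ± SEM of 4 independent experiments, each in triplicate or quadruplicate.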

SH-SY5Y [13] = experiment: Neuroprotective activity against glutamate-induced toxicity in human SH-SY5Y cells assessed as reduction in cell detachment at 0.01 uM pretreated for 1 hr followed by glutamate challenge measured after 24 hrs by phase-contrast light microscopic analysis; type: functional, cell-based; details: time 25.0 hrs; procedure, shortened: as §1
Rattus norvegicus [14] = species: Rattus norvegicus; experiment: Neuroprotective activity against oxygen glucose deprivation/reperfusion-induced Wistar rat cortical brain assessed as reduction in LDH release relative to control; type: functional; set-up: concentration or dose not given beside the values
Procedure, shortened: (§3)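 Male Wistar rat cortical slices (400 μm) in oxygenated ACSF, pH 7.4, 1 h at room temperature, then 30 min at 37 °C. OGD for 30 min in glucose-free ACSF with 11 mM sucrose under 95% N₂/5% CO₂. Compound added in the reoxygenation buffer. Glutamate and LDH release measured. Mean ± SEM of at least four experiments, ANOVA with Dunnett test.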

Rattus norvegicus [15] = species: Rattus norvegicus; experiment: Neuroprotective activity against oxygen glucose deprivation/reperfusion-induced Wistar rat cortical brain assessed as reduction in glutamate release relative to control; type: functional; set-up: concentration or dose not given beside the values; procedure, shortened: as §3
Rattus norvegicus [16] = species: Rattus norvegicus; experiment: Neuroprotective activity against oxygen glucose deprivation/reperfusion-induced Wistar rat cortical brain assessed as concentration required to reduce LDH release by measuring efficacy window; type: functional; procedure, shortened: as §3
Rattus norvegicus [17] = species: Rattus norvegicus; experiment: Neuroprotective activity against oxygen glucose deprivation/reperfusion-induced Wistar rat cortical brain assessed as reduction in LDH release by measuring minimal effective concentration; type: functional; procedure, shortened: as §3
Rattus norvegicus [18] = species: Rattus norvegicus; experiment: Neuroprotective activity against oxygen glucose deprivation/reperfusion-induced Wistar rat cortical brain assessed as concentration required to reduce glutamate release by measuring efficacy window; type: functional; procedure, shortened: as §3
Rattus norvegicus [19] = species: Rattus norvegicus; experiment: Neuroprotective activity against oxygen glucose deprivation/reperfusion-induced Wistar rat cortical brain assessed as reduction in glutamate release by measuring minimal effective concentration; type: functional; procedure, shortened: as §3
SH-SY5Y [20] = experiment: Neuroprotective activity against 6-OHDA-induced toxicity in human SH-SY5Y cells assessed as reduction in condensed and fragmented nuclei at 10 uM pretreated for 1 hr followed by 6-OHDA challenge measured after 2 hrs by DAPI staining based assay relative to control; details: time 3.0 hrs

SMILES	Activity (Rattus norvegicus [14])	Activity (Rattus norvegicus [15])	Efficacy (Rattus norvegicus [16])	MEC (Rattus norvegicus [17])	Efficacy (Rattus norvegicus [18])	MEC (Rattus norvegicus [19])	also measured
Nc1nc2ccc(OC(F)(F)F)cc2s1 [RILUZOLE]	–	–	–	–	–	–	viability at 0.01 µM (SH-SY5Y [1]): 65%; Activity (SH-SY5Y [2]): Active; Activity (SH-SY5Y [3]): Dose-Dependent Effect; Activity (SH-SY5Y [4]): Active; Activity (SH-SY5Y [5]): Active; Activity (SH-SY5Y [6]): >20%; Activity (SH-SY5Y [7]): Active; Activity (SH-SY5Y [8]): Active; Activity (SH-SY5Y [9]): Active; Activity (SH-SY5Y [10]): Active; Activity (SH-SY5Y [11]): Tde; Activity (SH-SY5Y [12]): Active; Activity (SH-SY5Y [13]): Active
CN/C(C)=N/C1=Nc2ccccc2CS1	40.1%	43.6%	1 µM	0.1 µM	5 µM	5 µM	Activity (SH-SY5Y [20]): Active
CN/C(C)=N/C1=Nc2ccccc2SC1	33.2%	25.5%	100 µM	100 µM	0.1 µM	0.1 µM	–
CCCN(CCC)/C(C)=N/C1=Nc2ccc(OC(F)(F)F)cc2CS1	31%	17.8%	0.1 µM	0.1 µM	0.01 µM	0.01 µM	–
C/C(=N\C1=Nc2ccccc2CS1)N(C)C	78.4%	72.7%	0.01 µM	0.01 µM	0.01 µM	0.01 µM	–
NC1=Nc2ccc(OC(F)(F)F)cc2CS1	inactive	69.1%	inactive	inactive	0.001 µM	0.001 µM	–
CCN(CC)/C(C)=N/C1=Nc2ccc(OC(F)(F)F)cc2CS1	inactive	inactive	inactive	inactive	inactive	inactive	–
CCN(CC)/C(C)=N/C1=Nc2ccccc2SC1	inactive	inactive	inactive	inactive	inactive	inactive	–
C/C(=N\C1=Nc2ccccc2SC1)N(C)C	inactive	inactive	inactive	inactive	inactive	inactive	–
CCCN(CCC)/C(C)=N/C1=Nc2ccccc2SC1	53.5%	inactive	10 µM	10 µM	inactive	inactive	–
CCCNC(=S)NC1=Nc2ccccc2CS1	inactive	45.7%	inactive	inactive	0.001 µM	0.001 µM	–
